Experimental data reported in ChEMBL document CHEMBL4316620, “Dihydropyrrolones as bacterial quorum sensing inhibitors” (Bioorg Med Chem Lett, 2019).
Calls of active or inactive are those of the source. The rule behind the calls is not given here.

Key:
[1] = Inhibition of quorum sensing system in Pseudomonas aeruginosa MH602 PlasB::gfp at 250 uM incubated for 15 hrs by GFP reporter gene assay
Method in brief: (§1)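 Reporter strain P. aeruginosa PlasB::gfp (PAMH602) makes its own AHL; lasB promoter drives GFP-ASV. Cultures incubated with compound over 250–31.25 µM at 37 °C for 15 h, then GFP fluorescence read at 535 nm. QSI expressed as % relative to untreated PAMH602 negative control. Furanone positive control.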

[2] = test system: Pseudomonas aeruginosa; assay: Toxicity in Pseudomonas aeruginosa MH602 PlasB::gfp assessed as inhibition of bacterial growth at 250 uM incubated for 15 hrs by spectrophotometry; type: organism-based; settings: MH602, 15 h, read-out: GI
[3] = Inhibition of quorum sensing system in Pseudomonas aeruginosa MH602 PlasB::gfp at 62.5 uM incubated for 15 hrs by GFP reporter gene assay; method in brief: as §1
[4] = Inhibition of quorum sensing system in Pseudomonas aeruginosa MH602 PlasB::gfp at 125 uM incubated for 15 hrs by GFP reporter gene assay; method in brief: as §1
[5] = test system: Pseudomonas aeruginosa; assay: Inhibition of biofilm formation in Pseudomonas aeruginosa PAO1 at 62.5 uM incubated for 6 hrs by crystal violet staining based method; type: functional; settings: PAO1, 6 h
Method in brief: (§2)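 P. aeruginosa PA01 biofilm. Cultures grown with or without test compound for 6 h. Biofilm biomass quantified by crystal violet staining (OD550). % inhibition calculated relative to DMSO control.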

[6] = test system: Pseudomonas aeruginosa; assay: Toxicity in Pseudomonas aeruginosa MH602 PlasB::gfp assessed as inhibition of bacterial growth at 31.25 uM incubated for 15 hrs by spectrophotometry; type: organism-based; settings: MH602, 15 h, read-out: GI
[7] = test system: Pseudomonas aeruginosa; assay: Inhibition of biofilm formation in Pseudomonas aeruginosa PAO1 at 250 uM incubated for 6 hrs by crystal violet staining based method; type: functional; settings: for inhibition at 250 µM: PAO1, 6 h; method in brief: as §2
[8] = test system: Pseudomonas aeruginosa; assay: Toxicity in Pseudomonas aeruginosa MH602 PlasB::gfp assessed as inhibition of bacterial growth at 125 uM incubated for 15 hrs by spectrophotometry; type: organism-based; settings: MH602, 15 h, read-out: GI
[9] = test system: Pseudomonas aeruginosa; assay: Toxicity in Pseudomonas aeruginosa MH602 PlasB::gfp assessed as inhibition of bacterial growth at 62.5 uM incubated for 15 hrs by spectrophotometry; type: organism-based; settings: MH602, 15 h, read-out: GI
[10] = Inhibition of quorum sensing system in Pseudomonas aeruginosa MH602 PlasB::gfp at 31.25 uM incubated for 15 hrs by GFP reporter gene assay; method in brief: as §1

Row | SMILES | inhibition [1] [%] | inhibition at 250 µM [2] [%] | inhibition [3] [%] | inhibition [4] [%] | inhibition at 62.5 µM [5] [%] | inhibition at 31.25 µM [6] [%] | inhibition at 250 µM [7] [%] | inhibition at 125 µM [8] [%] | inhibition at 62.5 µM [9] [%] | inhibition [10] [%] | inhibition [7]
1 | C=C1C(c2ccc(Br)cc2)=CC(=O)N1c1ccsc1 | 86 | > 30 | 59.9 | 75 | 47 | ≤ 15 | 87.4 | 15 to 30 | ≤ 15 | 49.9 | –
2 | C=C1C(c2ccccc2F)=CC(=O)N1c1ccc(C)cc1 | 65 | ≤ 15 | 53.3 | 62.8 | – | ≤ 15 | 49.3 | ≤ 15 | ≤ 15 | 29.6 | –
3 | C=C1C(c2ccc(Br)cc2)=CC(=O)N1c1ccc(Br)cc1 | 54.3 | ≤ 15 | 40.4 | 50.5 | – | ≤ 15 | 17 | ≤ 15 | ≤ 15 | 8.81 | –
4 | C=C1C(c2ccccc2F)=CC(=O)N1c1cccc(Cl)c1 | 64.4 | ≤ 15 | 49.6 | 57.3 | – | ≤ 15 | 46.9 | ≤ 15 | ≤ 15 | 38.7 | –
5 | O=C1C=C(c2ccc(F)cc2)CN1 | 63 | ≤ 15 | 28.7 | 40.2 | – | ≤ 15 | – | ≤ 15 | ≤ 15 | 27.1 | inactive
6 | O=C1C=C(c2ccccc2)CN1 | 57.7 | ≤ 15 | 32.4 | 60.8 | – | ≤ 15 | 14.4 | ≤ 15 | ≤ 15 | 31.7 | –
7 | O=C1C=C(c2cccc(F)c2)CN1 | 67.2 | ≤ 15 | 24 | 45.5 | – | ≤ 15 | 21.4 | ≤ 15 | ≤ 15 | 22.4 | –
8 | C=C1NC(=O)C=C1c1ccc(F)cc1 | 82.4 | 15 to 30 | 60.2 | 76.3 | – | ≤ 15 | 46.1 | ≤ 15 | ≤ 15 | 33.3 | –
9 | C=C1NC(=O)C=C1c1cccc(C(F)(F)F)c1 | 74.4 | ≤ 15 | 57.1 | 67.9 | – | ≤ 15 | 50.3 | ≤ 15 | ≤ 15 | 35.4 | –
10 | C=C1C(c2ccccc2F)=CC(=O)N1c1cccc(F)c1 | 61.1 | ≤ 15 | 41.8 | 55.2 | – | ≤ 15 | 58.9 | ≤ 15 | ≤ 15 | 24 | –
11 | C=C1C(c2ccccc2F)=CC(=O)N1c1cccc(C)c1 | 59.1 | ≤ 15 | 25.5 | 39.7 | – | ≤ 15 | 42 | ≤ 15 | ≤ 15 | 25.3 | –
12 | C=C1NC(=O)C=C1c1cccc(F)c1 | 72.8 | ≤ 15 | 52.9 | 66.5 | – | ≤ 15 | 55.2 | ≤ 15 | ≤ 15 | 39.5 | –
13 | O=C1C=C(c2ccsc2)CN1 | 72.1 | ≤ 15 | 26.6 | 49.3 | – | ≤ 15 | – | ≤ 15 | ≤ 15 | 24.7 | inactive
14 | C=C1C(c2ccccc2F)=CC(=O)N1c1ccccc1 | 63.7 | ≤ 15 | 56.9 | 60.9 | – | ≤ 15 | 38.2 | ≤ 15 | ≤ 15 | 46.4 | –
15 | C=C1NC(=O)C(C)=C1c1ccc(F)cc1 | 66.5 | ≤ 15 | 32.1 | 59.9 | – | ≤ 15 | 4.4 | ≤ 15 | ≤ 15 | 26.3 | –
16 | O=C1C=C(c2ccccc2F)CN1 | 67.9 | ≤ 15 | 30.5 | 48.8 | – | ≤ 15 | 10.9 | ≤ 15 | ≤ 15 | 24.4 | –
17 | C=C1C(c2ccc(Br)cc2)=CC(=O)N1c1cccc(Br)c1 | 73.2 | ≤ 15 | 37.7 | 60.3 | – | ≤ 15 | 47.1 | ≤ 15 | ≤ 15 | 12.6 | –
18 | O=C1C=C(c2ccc(Br)cc2)CN1 | 65.9 | ≤ 15 | 25 | 42.8 | – | ≤ 15 | – | ≤ 15 | ≤ 15 | 21.9 | inactive
19 | C=C1C(c2ccccc2F)=CC(=O)N1c1ccc(Cl)cc1 | 59.4 | ≤ 15 | 51.6 | 57.9 | – | ≤ 15 | 46.5 | ≤ 15 | ≤ 15 | 36.2 | –
20 | C=C1C(c2ccc(Br)cc2)=CC(=O)N1c1ccc(C(F)(F)F)cc1 | 52.8 | ≤ 15 | 45.8 | 48.4 | – | ≤ 15 | 37.5 | ≤ 15 | ≤ 15 | 11.2 | –
21 | C=C1NC(=O)C=C1c1ccc(Cl)cc1 | 73.8 | ≤ 15 | 49.4 | 64.6 | – | ≤ 15 | 60.9 | ≤ 15 | ≤ 15 | 33.3 | –
22 | C=C1C(c2ccc(Br)cc2)=CC(=O)N1c1ccc(Cl)cc1 | 52.4 | ≤ 15 | 44.9 | 50.3 | – | ≤ 15 | 43.8 | ≤ 15 | ≤ 15 | 7.39 | –
23 | C=C1NC(=O)C=C1c1ccc(Br)cc1 | 82.3 | 15 to 30 | 66.9 | 75.2 | – | ≤ 15 | 62.5 | ≤ 15 | ≤ 15 | 63.1 | –
